Most compounds without a hit are left out; they make up all but 2.6% or so of the library.
S100A4 inh HTS – inhibitors of S100A4-myosin IIA peptide binding, primary screen, biochemical, fluorescence polarization, TAMRA-MyoIIA peptide; inhibition, % at 10.7 µM; actives 0.14% (n = 360,000); AID 652163, 2013;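 active = mean inhibition of at least 70% across replicates, with every replicate also reaching that level; inconclusive = mean inhibition reaches 70% but some replicates fall short; inactive = mean inhibition below 70%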
Target sequence (P26447 whole entry, looked up): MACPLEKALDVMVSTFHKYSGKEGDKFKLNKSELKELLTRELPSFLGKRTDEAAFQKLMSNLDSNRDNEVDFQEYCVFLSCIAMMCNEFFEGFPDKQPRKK
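Test system: S100A4 monomer protein; Medium: HEPES pH 7.2 with CaCl2, KCl, NaCl, DTT, Triton; Probe or stimulus: TAMRA-labelled myosin IIA heavy-chain peptide probe, 5 nM; Doses: one dose per compound; Times: polarization read 5 min after assay mix addition, stable 5–60 min; Benchmarks: neutral control DMSO, positive control TFP.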
Vif imaging – HIV Vif self-association inhibitors, primary screen, imaging, HEK293T, single point; actives 0.35% (n = 340,000); inhibition, % at 7.49 µM; AID 602346, 2012; HEK293T cells, Vif self-association by quenched fluorescence, 24 h; in the data active = inhibition above about 50%, passing the limit was not always enough; inconclusive = no clear call, values can overlap the other calls; inactive = below about 31%
Env fusion inh – inhibitors of HIV-1 Env-driven cell-cell fusion, primary screen, HeLa-JRFL effector, CEM21 target cells, luciferase; inhibition, % at 12.3 µM; actives 1.1% (n = 360,000); AID 651610, 2012;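 active = mean replicate inhibition score of at least 50 and every replicate individually at or above 50; inconclusive = only one of the two criteria met; inactive = mean below 50 and not all replicates reaching 50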;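 also: 0% = plate neutral controls and 100% = maraviroc near 300 nM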
rRNA inh HTS – reduced GFP signal of wild-type E. coli, primary screen, bacterial rRNA inhibitor project, GFP/RFP fluorescence, OD600, single point; actives 1.6% (n = 350,000); E. coli WT GFP vs humanized-ribosome RFP mutants, 24 h; active compounds read low; DMSO median 0, no signal -100; GFP signal change (wild-type ribosome), % (concentration not given with the values);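 active = significant combined selectivity score with lowered wild-type GFP, culture density cut under 30%, mutant RFP and density less affected; inactive = any of these conditions unmet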
FN deposit inh – inhibitors of fibronectin matrix deposition, primary screen, AH1F cells, Alexa488-fibronectin fluorescence, plate reader. AH1F fibroblasts, overnight. inhibition, % at 12.6 µM. actives 0.086% (n = 350,000). AID 743247, 2014;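 active = mean inhibition across replicates of 30% or more, regardless of how many single replicates reach that level; inconclusive = mean under 30% yet at least half of replicates reach 30%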;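 also: positive control wells lacked labelled fibronectin entirely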
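Assay system: AH1F fibroblast monolayer, labelled fibronectin deposition. Amount: 10000 cells per well. Also added: labelled fibronectin 24 nM. Compound: single-point pinned compound. Incubation: cell attachment 1 h, compound and FN exposure overnight. Detection: fluorescence after three HBSS washes, excitation 485 nm, emission 525 nm. Read-out: inhibition of fibronectin deposition signal.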
miR122 inh – miR-122 Renilla sensor signal increase in Huh7, primary screen, miR-122 inhibitor project, cell-based, single point, plate reader | Huh7 miR-122 Renilla luciferase sensor, 48 h; neutral wells = 0, positive control = 100 | activation (reporter increase), % at 12.5 µM | actives 0.3% (n = 340,000);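 active = mean replicate activation score at least 90 and every replicate individually at or above 90; inconclusive = only one of the two criteria met; inactive = neither criterion met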;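 also: higher luciferase means less miR-122 activity so hits act as miR-122 inhibitors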
AID977621 – growth inhibition of wild-type GFP E. coli, dose response, H69 mutant RFP, cherry-pick; E. coli wild-type GFP strain growth, fluorescence, 24 h; 1,900 tested, under 10 active; shares compounds with rRNA inh HTS; activity change, negative = inhibition at 50 µM;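 active = Wild-type ribosome reporter drop at least double the humanized mutant ribosome reporter drop, growth loss under a set limit; inconclusive = no clear call, values can overlap the other calls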;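 also: wild-type GFP and H69 mutant RFP strains grown together 50/50 in each well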
AID977628 – E. coli growth inhibition, wild-type GFP versus h24 humanized RFP strain, dose response, h24 mutant RFP vs wild-type GFP, cherry-pick | 1,900 tested, under 10 active | activity change, negative = inhibition at 50 µM | shares compounds with rRNA inh HTS | E. coli WT GFP strain growth, fluorescence, 24 h;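 active = compound lowering the normal-ribosome reporter at least twice as much as the humanized-ribosome reporter, growth loss under a set limit; inconclusive = no clear call, values can overlap the other calls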;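 also: wild-type GFP and h24 humanized RFP strains co-cultured 1 to 1 per well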
* hit, by the source's call; [ ] = another dose, or the depositor's remark.

How did CCOc1ccc(OCc2ccc(C(=O)N3CCCC3)o2)cc1 do in these assays?
S100A4 inh HTS: 2; Vif imaging: -1; rRNA inh HTS: -17*; miR122 inh: 2; AID977621: -7.6; AID977628: -11

How did C=CCn1c(SCC(=O)Nc2ccc3c(c2)OCCO3)nnc1-c1ccco1 do in these assays?
S100A4 inh HTS: -4; Vif imaging: -6; rRNA inh HTS: -17*; miR122 inh: -7; AID977628: -14

How did CC(=O)c1ccc(NC(=O)c2ccc([N+](=O)[O-])o2)cc1 do in these assays?
S100A4 inh HTS: 2; Vif imaging: 13; Env fusion inh: -71; rRNA inh HTS: -15*; FN deposit inh: 8; miR122 inh: -1; AID977628: -6

Results for C[C@@H]1CN([C@@H](C)CO)C(=O)c2cccc(NS(=O)(=O)c3ccc(F)cc3)c2O[C@@H]1CN(C)C(=O)Nc1cccc2ccccc12 ?
S100A4 inh HTS: -66; rRNA inh HTS: -1; FN deposit inh: 2; miR122 inh: 31[16.7 µM]

What do the screens show for `Cc1csc(SCc2nc3scc(-c4ccccc4)c3c(=O)[nH]2)n1`?
S100A4 inh HTS: -8; Vif imaging: -4; Env fusion inh: 17; rRNA inh HTS: -24*; FN deposit inh: 13; miR122 inh: -9; AID977621: 0.6; AID977628: -8.5

Results for O=C(NCc1cccc(F)c1)[C@H]1[C@H](CO)[C@H]2Cn3c(ccc(-c4ccncc4)c3=O)[C@@H]1N2CC1CC1 ?
S100A4 inh HTS: 5; rRNA inh HTS: 2; FN deposit inh: 0; miR122 inh: -4[16.7 µM]

What do the screens show for `Brc1ccccc1Cn1c(-c2cncs2)nc2ccccc21`?
S100A4 inh HTS: 5; Env fusion inh: 15; rRNA inh HTS: -9.4*; FN deposit inh: 0; miR122 inh: 6; AID977621: -1.9; AID977628: -11

How did N#Cc1c2n(c3c(=O)n(Cc4ccc(Cl)cc4)cnc13)CCCCC2 do in these assays?
Vif imaging: 13; miR122 inh: -2

Results for O=S(=O)(Cc1ccc(Cl)cc1)N1CCN(Cc2ccc3c(c2)OCO3)CC1 ?
S100A4 inh HTS: 1; Vif imaging: -13; Env fusion inh: 11; rRNA inh HTS: -20*; FN deposit inh: 17; AID977621: -10; AID977628: inconclusive

Results for CC(C)NC(=O)N(C)C[C@@H]1Oc2cc(C#CC3CC3)ccc2S(=O)(=O)N([C@@H](C)CO)C[C@H]1C ?
S100A4 inh HTS: -13; Env fusion inh: -18[16.7 µM]; rRNA inh HTS: -8; miR122 inh: 21[16.7 µM]

How did C[C@@H]1CCCCO[C@H](CN(C)C(=O)CCCN(C)C)[C@@H](C)CN([C@@H](C)CO)C(=O)c2cc(NC(=O)NC3CCCCC3)ccc2O1 do in these assays?
S100A4 inh HTS: -6; Env fusion inh: 11[16.7 µM]; rRNA inh HTS: 1; miR122 inh: 7[16.7 µM]

How did O=C(COC(=O)CNC(=O)c1ccc(F)cc1)Nc1cccc(S(=O)(=O)N2CCCC2)c1 do in these assays?
S100A4 inh HTS: 0; Vif imaging: 4; Env fusion inh: 8; rRNA inh HTS: -18*; FN deposit inh: -8; AID977621: -11; AID977628: -3.9

Results for Cn1c(CNc2ccc(Cl)cc2)nc2ccccc21 ?
Vif imaging: -22; miR122 inh: 13

What do the screens show for `O=C(NC1CCCCC1)N1CC(=O)N2[C@H](CO)[C@@H](c3ccc(/C=C/c4ccccc4)cc3)[C@@H]2C1`?
S100A4 inh HTS: 4; rRNA inh HTS: -5; FN deposit inh: -16

How did CC(C)CC#Cc1ccc([C@@H]2[C@@H](CO)N3C(=O)CN(C(=O)Cc4ccccc4)C[C@@H]23)cc1 do in these assays?
S100A4 inh HTS: 4; rRNA inh HTS: -38*; AID977621: 1.1; AID977628: inconclusive

What do the screens show for `CN(CC(=O)Nc1ccc(F)cc1)C(=O)COc1ccc([N+](=O)[O-])cc1Cl`?
S100A4 inh HTS: -3; Vif imaging: -3; Env fusion inh: 15; rRNA inh HTS: -24*; FN deposit inh: 5; miR122 inh: -1; AID977621: -16; AID977628: -6.8

What do the screens show for `C[C@@H](O)C#Cc1cnc2c(c1)C(=O)N([C@@H](C)CO)C[C@H](C)[C@H](CN(C)C(=O)CN1CCOCC1)O2`?
S100A4 inh HTS: 12; Env fusion inh: 21[16.7 µM]; rRNA inh HTS: -2; miR122 inh: -3[16.7 µM]

How did C[C@H](CO)N1C[C@H](C)[C@@H](CN(C)S(=O)(=O)c2cccs2)Oc2ccc(NS(=O)(=O)c3cccs3)cc2CC1=O do in these assays?
Env fusion inh: -13[16.7 µM]; rRNA inh HTS: -4; miR122 inh: 10[16.7 µM]

What do the screens show for `Cc1cccc(C)c1-n1nnnc1C1(C)CCC(=O)N1Cc1cccs1` (stereo not given)?
S100A4 inh HTS: -8; Env fusion inh: -14; rRNA inh HTS: -21*; FN deposit inh: 6; AID977621: -26

What do the screens show for `O=C(Cn1c(C(=O)NCc2ccco2)cc2sccc21)c1ccccc1`?
S100A4 inh HTS: 2; Vif imaging: -3; rRNA inh HTS: -23*; miR122 inh: -1; AID977621: -21; AID977628: inconclusive

How did COc1cc(-c2nc3c4ccccc4nc(=S)n3[nH]2)cc(OC)c1OC do in these assays?
S100A4 inh HTS: -2; Vif imaging: 12; Env fusion inh: 9; rRNA inh HTS: 1; FN deposit inh: -4; miR122 inh: 7

What do the screens show for `NC(=O)c1ccccc1OCCOc1ccc(Br)cc1`?
S100A4 inh HTS: -8; Vif imaging: 1; Env fusion inh: -33; rRNA inh HTS: -26*; FN deposit inh: -16; miR122 inh: 1; AID977621: 7.6; AID977628: -1.7

How did NS(=O)(=O)c1ccc(Nc2c([N+](=O)[O-])cncc2[N+](=O)[O-])cc1 do in these assays?
S100A4 inh HTS: 3; Vif imaging: -4; Env fusion inh: 4; rRNA inh HTS: -37*; FN deposit inh: 2; miR122 inh: -2; AID977628: inconclusive
